Data published in ChEMBL document CHEMBL3259568 (Bioorg Med Chem, 2014).

Columns and labels:
[1] = target: T1, Prostaglandin G/H synthase 1 (Ovis aries) (UniProt P05979); assay: Inhibition of ovine COX1 peroxidase activity assessed as reduction of PGG2 to PGH2 by measuring oxidized TMPD level at 10 ug/ml by colorimetric assay relative to control
T1 sequence (whole entry): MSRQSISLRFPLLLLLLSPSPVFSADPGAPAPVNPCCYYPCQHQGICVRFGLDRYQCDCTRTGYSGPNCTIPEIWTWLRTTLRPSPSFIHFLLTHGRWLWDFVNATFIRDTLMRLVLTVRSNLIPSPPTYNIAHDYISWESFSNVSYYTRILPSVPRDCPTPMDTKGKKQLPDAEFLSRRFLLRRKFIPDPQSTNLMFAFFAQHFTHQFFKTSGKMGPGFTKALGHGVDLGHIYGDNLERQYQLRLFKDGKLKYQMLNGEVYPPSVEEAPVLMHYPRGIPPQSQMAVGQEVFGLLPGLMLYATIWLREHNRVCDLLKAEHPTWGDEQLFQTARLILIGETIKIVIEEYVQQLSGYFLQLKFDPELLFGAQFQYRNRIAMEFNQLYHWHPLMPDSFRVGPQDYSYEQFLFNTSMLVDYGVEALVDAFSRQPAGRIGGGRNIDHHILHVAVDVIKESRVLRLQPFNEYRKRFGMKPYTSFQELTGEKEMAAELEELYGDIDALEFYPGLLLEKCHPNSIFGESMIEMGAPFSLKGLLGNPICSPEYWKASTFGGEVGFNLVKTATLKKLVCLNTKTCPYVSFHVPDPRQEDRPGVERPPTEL

[2] = test system: Mus musculus; assay: Analgesic activity in albino mouse assessed as protection against glacial acetic acid-induced writhing at 10 mg/kg, po administered 0.5 hrs followed by glacial acetic acid challenge measured for 15 mins relative to control; assay type: functional
Procedure, shortened: (§1)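 Mice (20–25 g) pre-screened 24 h earlier with i.p. 10 ml/kg 0.6% glacial acetic acid; only responders used. Oral dosing as suspension in 0.5% sodium CMC 30 min before acetic acid challenge. Writhing episodes counted for 15 min; group means versus vehicle control; ANOVA with Dunnett test.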

[3] = test system: Mus musculus; assay: Acute toxicity in albino mouse assessed as effect on general behavioral profile at 2000 mg/kg, po measured for 3 hrs; assay type: organism-based; parameters: dose 2000 mg/kg, route oral; details: in vivo
Procedure, shortened: (§2)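 OECD guideline test. Albino mice of either sex, 20–25 g, six per group, fasted 24 h with water ad libitum. Compounds suspended in 0.5% aqueous sodium CMC and given orally in increasing doses of 10, 20, 100, 200, 1000 and 2000 mg/kg b.w. Animals watched continuously for 3 h for general behavioural, neurological and autonomic profiles, then every 30 min for 3 h, then up to 24 h or until death.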

[4] = test system: Rattus norvegicus; assay: Antipyretic activity in albino rat assessed as yeast-induced pyrexia at 10 mg/kg, po measured at 5 hrs by telethermometer (reference value: 37.89 degC); assay type: functional
Procedure, shortened: (§3)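 Male albino rats (170–230 g) given s.c. 2.5 ml 20% aqueous baker's yeast; rectal temperature by telethermometer before and at 18 h (taken as 0 h). Rats with 1–2 °C rise, six per group, dosed orally 30 min later (control 1 ml 0.5% sodium CMC). Temperature recorded hourly to 5 h; temperature index = sum of mean changes from 0 h.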

[5] = test system: Mus musculus; assay: Acute toxicity in albino mouse assessed as effect on neurological profile at 2000 mg/kg, po measured for 3 hrs; assay type: organism-based; parameters: dose 2000 mg/kg, route oral; details: in vivo; procedure, shortened: as §2
[6] = test system: Rattus norvegicus; assay: Acute antiinflammatory activity in albino rat assessed as inhibition of carrageenan-induced paw edema at 10 mg/kg, po administered 1 hr followed by carrageenan challenge measured at 4 hrs by plethysmometric analysis relative to control; assay type: functional
Procedure, shortened: (§4)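 Male albino rats (170–220 g), fasted ≥12 h with water, six per group. Oral dosing in 0.5% sodium CMC (control 1 ml vehicle), then 1 h later subplantar 0.05 ml of 1% carrageenan into left hind footpad. […] Mean ± SEM, ANOVA/Dunnett.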

[7] = test system: Rattus norvegicus; assay: Antipyretic activity in albino rat assessed as decrease in yeast-induced pyrexia by measuring temperature index at 10 mg/kg, po measured over 5 hrs by telethermometer (reference value: 1.04 degC); assay type: functional; procedure, shortened: as §3
[8] = test system: Rattus norvegicus; assay: Ulcerogenic activity in albino rat stress model assessed as ulcer index at 10 mg/kg, po after 7 hrs; assay type: toxicity, organism-based; parameters: dose 10 mg/kg, route oral; details: in vivo
Procedure, shortened: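 Albino rats of either sex (170–250 g), six per group, starved 48 h with water, dosed orally 10 mg/kg in sodium CMC; killed 7 h later. Stomach opened along greater curvature and everted; lesions counted in five size classes (pinpoint to >4 mm) to give ulcer index, reported as min–max range.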

[9] = test system: Mus musculus; assay: Acute toxicity in albino mouse assessed as effect on autonomic profile at 2000 mg/kg, po measured for 3 hrs; assay type: organism-based; parameters: dose 2000 mg/kg, route oral; details: in vivo; procedure, shortened: as §2
[10] = test system: Rattus norvegicus; assay: Antipyretic activity in albino rat assessed as yeast-induced pyrexia at 10 mg/kg, po measured at 2 hrs by telethermometer (reference value: 38.20 degC); assay type: functional; procedure, shortened: as §3
[11] = test system: Rattus norvegicus; assay: Acute antiinflammatory activity in albino rat assessed as inhibition of carrageenan-induced paw edema at 10 mg/kg, po administered 1 hr followed by carrageenan challenge measured at 2 hrs by plethysmometric analysis relative to control; assay type: functional; procedure, shortened: as §4
[12] = test system: Rattus norvegicus; assay: Antipyretic activity in albino rat assessed as yeast-induced pyrexia at 10 mg/kg, po measured at 1 hr by telethermometer (reference value: 38.26 degC); assay type: functional; procedure, shortened: as §3
[13] = test system: Mus musculus; assay: Acute toxicity in albino mouse assessed as mortality at 2000 mg/kg, po measured continuously for 3 hrs followed by every 30 mins for next 3 hrs up to 24 hrs; assay type: organism-based; parameters: dose 2000 mg/kg, route oral; details: in vivo; procedure, shortened: as §2
[14] = test system: Rattus norvegicus; assay: Antipyretic activity in albino rat assessed as yeast-induced pyrexia at 10 mg/kg, po measured at 4 hrs by telethermometer (reference value: 38 degC); assay type: functional; procedure, shortened: as §3
[15] = target: T2, Prostaglandin G/H synthase 1 (Ovis aries, UniProt P05979); assay: Inhibition of ovine COX1 peroxidase activity assessed as reduction of PGG2 to PGH2 by measuring oxidized TMPD level by colorimetric assay
T2 sequence (P05979 whole entry): T1 sequence (whole entry)

[16] = test system: Rattus norvegicus; assay: Antipyretic activity in albino rat assessed as yeast-induced pyrexia at 10 mg/kg, po measured at 3 hrs by telethermometer (reference value: 38.11 degC); assay type: functional; procedure, shortened: as §3
[17] = test system: Rattus norvegicus; assay: Acute antiinflammatory activity in albino rat assessed as inhibition of carrageenan-induced paw edema at 13.5 mg/kg, po administered 1 hr followed by carrageenan challenge measured at 4 hrs by plethysmometric analysis relative to control; assay type: functional; procedure, shortened: as §4
[18] = test system: Mus musculus; assay: Analgesic activity in albino mouse assessed as protection against glacial acetic acid-induced writhing at 19.5 mg/kg, po administered 0.5 hrs followed by glacial acetic acid challenge measured for 15 mins relative to control; assay type: functional; procedure, shortened: as §1
[19] = test system: Rattus norvegicus; assay: Acute antiinflammatory activity in albino rat assessed as inhibition of carrageenan-induced paw edema at 13.5 mg/kg, po administered 1 hr followed by carrageenan challenge measured at 2 hrs by plethysmometric analysis relative to control; assay type: functional; procedure, shortened: as §4
[20] = test system: Rattus norvegicus; assay: Antipyretic activity in albino rat assessed as yeast-induced pyrexia at 135 mg/kg, po measured at 3 hrs by telethermometer (reference value: 38.11 degC); assay type: functional; procedure, shortened: as §3
[21] = test system: Rattus norvegicus; assay: Antipyretic activity in albino rat assessed as decrease in yeast-induced pyrexia by measuring temperature index at 135 mg/kg, po measured over 5 hrs by telethermometer (reference value: 1.04 degC); assay type: functional; procedure, shortened: as §3
[22] = test system: Rattus norvegicus; assay: Antipyretic activity in albino rat assessed as yeast-induced pyrexia at 135 mg/kg, po measured at 5 hrs by telethermometer (reference value: 37.89 degC); assay type: functional; procedure, shortened: as §3
[23] = test system: Rattus norvegicus; assay: Antipyretic activity in albino rat assessed as yeast-induced pyrexia at 135 mg/kg, po measured at 1 hr by telethermometer (reference value: 38.26 degC); assay type: functional; procedure, shortened: as §3
[24] = test system: Rattus norvegicus; assay: Antipyretic activity in albino rat assessed as yeast-induced pyrexia at 135 mg/kg, po measured at 4 hrs by telethermometer (reference value: 38 degC); assay type: functional; procedure, shortened: as §3
[25] = test system: Rattus norvegicus; assay: Antipyretic activity in albino rat assessed as yeast-induced pyrexia at 135 mg/kg, po measured at 2 hrs by telethermometer (reference value: 38.20 degC); assay type: functional; procedure, shortened: as §3

Row | SMILES | inhibition [1] [%] | Activity [2] [%] | Activity [3] | T [4] [°C] | Activity [5] | inhibition in vivo at 10 mg/kg [6] [%] | T [7] [°C] | UI [8] | Activity [9] | T [10] [°C] | inhibition in vivo at 10 mg/kg [11] [%] | T [12] [°C] | Activity [13] | T [14] [°C] | IC50 [15] [µM] | T [16] [°C] | also measured
1 | S=c1oc(Cc2ccccc2Nc2c(Cl)cccc2Cl)nn1CNc1cccc(Cl)c1 | 25 | 82.2 | Non-toxic | 37.2 | Non-toxic | 74.4 | 5.4 | 2.1 | Non-toxic | 38.6 | 71.8 | 38.9 | Non-toxic | 37.8 | > 50 | 38.1 | 
2 | S=c1oc(Cc2ccccc2Nc2c(Cl)cccc2Cl)nn1CNC1CCCCC1 | 19.6 | 77.6 | Non-toxic | 36.78 | Non-toxic | 67.5 | 4.38 | 3.6 | Non-toxic | 37.69 | 65.9 | 37.98 | Non-toxic | 37.79 | > 50 | 37.03 | 
3 | S=c1oc(Cc2ccccc2Nc2c(Cl)cccc2Cl)nn1CN1CCOCC1 | 34.1 | 77 | Non-toxic | 37.15 | Non-toxic | 63.8 | 3.91 | 2.6 | Non-toxic | 37.55 | 64.3 | 37.7 | Non-toxic | 37.06 | > 50 | 37.13 | 
4 | S=c1oc(Cc2ccccc2Nc2c(Cl)cccc2Cl)nn1CN1CCNCC1 | 43.2 | 75.9 | Non-toxic |  | Non-toxic | 56.5 |  |  | Non-toxic |  | 51.4 |  | Non-toxic |  | > 50 |  | 
5 | CC(=O)Oc1ccccc1C(=O)O [ASPIRIN] |  |  |  |  |  |  |  | 4.7 |  |  |  |  |  |  |  |  | 
6 | CC(C(=O)O)c1ccc(-c2ccccc2)c(F)c1 (centres undefined) [FLURBIPROFEN] |  |  |  |  |  |  |  | 5.9 |  |  |  |  |  |  |  |  | 
7 | CCN1CCN(Cn2nc(Cc3ccccc3Nc3c(Cl)cccc3Cl)oc2=S)CC1 | 28.4 | 81 | Non-toxic | 37.1 | Non-toxic | 68.9 | 6.6 | 1.9 | Non-toxic | 38.3 | 63.1 | 39.2 | Non-toxic | 37.7 | > 50 | 37.9 | 
8 | O=C(O)Cc1ccccc1Nc1c(Cl)cccc1Cl [DICLOFENAC] |  |  |  |  |  |  |  | 5.5 |  |  |  |  |  |  |  |  | inhibition in vivo at 13.5 mg/kg [17]: 66.2%; Activity [18]: 79.3%; inhibition in vivo at 13.5 mg/kg [19]: 65.5%
9 | S=c1oc(Cc2ccccc2Nc2c(Cl)cccc2Cl)nn1CN1CCCCC1 | 30.9 | 74.1 | Non-toxic |  | Non-toxic | 45.9 |  |  | Non-toxic |  | 48.3 |  | Non-toxic |  | > 50 |  | 
10 | CC(=O)Nc1ccc(O)cc1 [ACETAMINOPHEN] |  |  |  |  |  |  |  |  |  |  |  |  |  |  |  |  | T [20]: 37.6 °C; T [21]: 6.7 °C; T [22]: 37 °C; T [23]: 38.4 °C; T [24]: 37.3 °C; T [25]: 38 °C
11 | CC1CCN(Cn2nc(Cc3ccccc3Nc3c(Cl)cccc3Cl)oc2=S)CC1 |  |  | Non-toxic |  | Non-toxic | 33.8 |  |  | Non-toxic |  | 36.9 |  | Non-toxic |  |  |  | 
12 | CN1CCN(Cn2nc(Cc3ccccc3Nc3c(Cl)cccc3Cl)oc2=S)CC1 | 35.2 | 77.6 | Non-toxic | 37.2 | Non-toxic | 64.5 | 2.81 | 2.3 | Non-toxic | 37.94 | 65.1 | 37.72 | Non-toxic | 37.44 | > 50 | 37.8 | 
13 | CN(Cn1nc(Cc2ccccc2Nc2c(Cl)cccc2Cl)oc1=S)c1ccccc1 |  |  | Non-toxic |  | Non-toxic | 41 |  |  | Non-toxic |  | 41.8 |  | Non-toxic |  |  |  | 
14 | S=c1oc(Cc2ccccc2Nc2c(Cl)cccc2Cl)nn1CNc1ccccc1Cl | 27.8 | 77.6 | Non-toxic | 37.11 | Non-toxic | 61.3 | 3.06 | 3.2 | Non-toxic | 37.77 | 59.4 | 37.74 | Non-toxic | 37.06 | > 50 | 37.36 | 
15 | CC1CCCCN1Cn1nc(Cc2ccccc2Nc2c(Cl)cccc2Cl)oc1=S (centres undefined) |  |  | Non-toxic |  | Non-toxic | 36.6 |  |  | Non-toxic |  | 39.4 |  | Non-toxic |  |  |  | 
